Measurements: ChEMBL document CHEMBL1142665, “Synthesis and cytotoxic evaluation of novel spirohydantoin derivatives of the dihydrothieno[2,3-b]naphtho-4,9-dione system” (J Med Chem, 2005)

Columns and labels:
SW-620 = experiment: Inhibitory concentration against SW 620 human colon carcinoma cell line; assay type: functional, cell-based
Outline: (§1)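 Monolayer cultures in RPMI-1640 with 10% FBS; sensitive lines from ATCC, drug-resistant sublines from Istituto Tumori of Milan. Cells seeded at about 10% confluency and allowed 24 h to attach and recover. Exposed to varying drug concentrations for 24 h at 37 °C under 5% CO2, washed, then grown 48 h drug-free. Vehicle-matched controls. SRB read-out as %T/C. IC50 taken from dose/effect curve. Triplicate wells, mean of ≥3 independent experiments.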

MCF7 [1] = experiment: Inhibitory concentration against MCF-7 human breast carcinoma cell line; assay type: functional, cell-based; outline: as §1
A2780cisR = experiment: Inhibitory concentration against A2780 ovarian carcinoma resistant to cisplatin; assay type: functional, cell-based; settings: Homo sapiens; outline: as §1
[2] = Inhibitory concentration against MeVo melanoma cell line; assay type: functional, Homo sapiens; outline: as §1
A549 = experiment: Inhibitory concentration against A549 lung carcinoma cell line; assay type: functional, cell-based; settings: Homo sapiens; outline: as §1
A2780 [3] = experiment: Inhibitory concentration against A2780 ovarian carcinoma resistant to doxorubicin; assay type: functional, cell-based; settings: Homo sapiens; outline: as §1
A2780 [4] = experiment: Inhibitory concentration against A2780 ovarian carcinoma cell line; assay type: functional, cell-based; settings: Homo sapiens; outline: as §1
LoVo = experiment: Inhibitory concentration against LoVo colon carcinoma cell line; assay type: functional, cell-based; settings: Homo sapiens; outline: as §1
HEp-2 = experiment: Inhibitory concentration against Hep-2 epidermal carcinoma cell line; assay type: functional, cell-based; settings: Homo sapiens; outline: as §1
NCI-H460 = experiment: Inhibitory concentration against NCI-H460 lung carcinoma cell line; assay type: functional, cell-based; settings: Homo sapiens; outline: as §1
KB = experiment: Inhibitory concentration against KB epidermal carcinoma cell line; assay type: functional, cell-based; settings: Homo sapiens; outline: as §1
MCF7 [5] = experiment: Inhibitory concentration against MCF-7 human breast carcinoma resistant to doxorubicin; assay type: functional, cell-based; outline: as §1

| IC50 (SW-620; Homo sapiens, SW-620) [nM] | IC50 (MCF7 [1]; Homo sapiens, MCF7) [nM] | Structure (SMILES) | also measured |
| --- | --- | --- | --- |
|  |  | NCCN1C(=O)NC2(CSC3=C2C(=O)c2ccccc2C3=O)C1=O (single isomer, unassigned; (+)) | IC50 (SW-620; sw-620): 34 nM; IC50 (MCF7 [1]; mcf7): 20 nM |
| 198 | 69 | O=C1C2=C(C(=O)c3ccccc31)C1(CS2)NC(=O)N(CCO)C1=O (configuration not stated) |  |
| 57 | 32 | CN(C)CCN1C(=O)NC2(CSC3=C2C(=O)c2ccccc2C3=O)C1=O (configuration not stated) |  |
| 35 | 22 | NCCN1C(=O)NC2(CSC3=C2C(=O)c2ccccc2C3=O)C1=O (stereo in doubt; 11) |  |
| 68 | 35 | NCCCCN1C(=O)NC2(CSC3=C2C(=O)c2ccccc2C3=O)C1=O (configuration not stated) |  |
| 178 |  | COc1cccc2c1C(=O)c1c(O)c3c(c(O)c1C2=O)C[C@@](O)(C(=O)CO)C[C@@H]3O[C@H]1C[C@H](N)[C@H](O)[C@H](C)O1 [DOXORUBICIN] | IC50 (A2780cisR): 6 nM; IC50 [2]: 820 nM; IC50 (A549): 64 nM; IC50 (A2780 [3]): 290 nM; IC50 (A2780 [4]): 7 nM; IC50 (LoVo): 33 nM; IC50 (HEp-2): 59 nM; IC50 (NCI-H460): 10 nM; IC50 (KB): 21 nM |
| 52 | 25 | NCCCN1C(=O)NC2(CSC3=C2C(=O)c2ccccc2C3=O)C1=O (configuration not stated) |  |
| 379 | 104 | CCCN1C(=O)NC2(CSC3=C2C(=O)c2ccccc2C3=O)C1=O (configuration not stated) |  |
|  |  | NCCN1C(=O)NC2(CSC3=C2C(=O)c2ccccc2C3=O)C1=O (stereo in doubt; (-)-11) | IC50 (SW-620; sw-620): 47 nM; IC50 (MCF7 [1]; mcf7): 31 nM |
|  |  | CN(C)CCCN1C(=O)NC2(CSC3=C2C(=O)c2ccccc2C3=O)C1=O (single isomer, unassigned; (+)) | IC50 (SW-620; sw-620): 60 nM |
| 119 | 40 | O=C1C2=C(C(=O)c3ccccc31)C1(CS2)NC(=O)N(CCCO)C1=O (configuration not stated) |  |
| 58 | 19 | CN(C)CCCN1C(=O)NC2(CSC3=C2C(=O)c2ccccc2C3=O)C1=O (stereo in doubt; 15) | IC50 (A2780cisR): 110 nM; IC50 [2]: 250 nM; IC50 (A549): 110 nM; IC50 (A2780 [3]): 130 nM; IC50 (A2780 [4]): 68 nM; IC50 (LoVo): 230 nM; IC50 (HEp-2): 170 nM; IC50 (MCF7 [5]): 173 nM; IC50 (NCI-H460): 260 nM; IC50 (KB): 100 nM |
| 562 | 178 | CCC(C)N1C(=O)NC2(CSC3=C2C(=O)c2ccccc2C3=O)C1=O (configuration not stated) |  |
| 900 | 331 | CC(C)(C)N1C(=O)NC2(CSC3=C2C(=O)c2ccccc2C3=O)C1=O (configuration not stated) |  |
| 50 | 21 | CCN(CC)CCN1C(=O)NC2(CSC3=C2C(=O)c2ccccc2C3=O)C1=O (configuration not stated) |  |
| 740 | 178 | CCCCN1C(=O)NC2(CSC3=C2C(=O)c2ccccc2C3=O)C1=O (configuration not stated) |  |
| 108 | 23 | CN1C(=O)NC2(CSC3=C2C(=O)c2ccccc2C3=O)C1=O (configuration not stated) |  |
| 54 | 26 | CCN(CC)CCCN1C(=O)NC2(CSC3=C2C(=O)c2ccccc2C3=O)C1=O (configuration not stated) |  |
| 203 | 116 | CCN1C(=O)NC2(CSC3=C2C(=O)c2ccccc2C3=O)C1=O (configuration not stated) |  |
|  |  | CN(C)CCCN1C(=O)NC2(CSC3=C2C(=O)c2ccccc2C3=O)C1=O (stereo in doubt; (-)-15) | IC50 (SW-620; sw-620): 65 nM; IC50 (MCF7 [1]; mcf7): 27 nM |
